Test results published in ChEMBL document CHEMBL5058577, “EUbOPEN Chemogenomics Library 2 (Multiplex)” (2022).

Tested on: Fibroblast
Experiment: Multiplex assay against human fibroblast
Format: toxicity, cell-based
Method in brief: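 Live cells carried four stains from seeding: Hoechst33342, BioTracker Green Microtubule Cytoskeleton Dye, MitoTracker Red and Annexin V Alexa Fluor 680. They were imaged on a CQ1 microscope at 37°C and 5% CO2 after compound addition. Using CellPathfinder machine-learning gating, cells were split into Hoechst high-intensity objects or normal cells, normal cells into healthy, pyknosed or fragmented nuclei, and pyknosed cells into mitotic or apoptotic; tubulin, mitochondrial-mass and membrane-permeability phenotypes are per cents of healthy-nucleus cells.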

[1] = 12 h, 1 µM, compound concentration 1 uM, replicate 1
[2] = 12 h, 1 µM, compound concentration 1 uM, replicate 2
[3] = 12 h, 10 µM, compound concentration 10 uM, replicate 1
[4] = 12 h, 10 µM, compound concentration 10 uM, replicate 2
[5] = 24 h, 1 µM, compound concentration 1 uM, replicate 1
[6] = 24 h, 1 µM, compound concentration 1 uM, replicate 2
[7] = 24 h, 10 µM, compound concentration 10 uM, replicate 1
[8] = 24 h, 10 µM, compound concentration 10 uM, replicate 2
[9] = 48 h, 1 µM, compound concentration 1 uM, replicate 1
[10] = 48 h, 1 µM, compound concentration 1 uM, replicate 2
[11] = 48 h, 10 µM, compound concentration 10 uM, replicate 1
[12] = 48 h, 10 µM, compound concentration 10 uM, replicate 2

Cc1noc(-c2ccc(-c3ccc(CC(=O)O)cc3)cc2)c1NC(=O)O[C@H](C)c1ccccc1Cl
Population Apoptotic (%) [1]: 22% | Population Fragmented Nuclei (%) [1]: 14% | Population Healthy Nuclei (%) [1]: 77% | Population Hoechst High Intensity Objects (%) [1]: 0% | Population Membrane Permeable-Phenotype (%) [1]: 0% | Population Mitochondria Different-Phenotype (%) [1]: 1% | Population Mitotic Cells (%) [1]: 77% | Population Normal (%) [1]: 100% | Population Pyknosed Nuclei (%) [1]: 8% | Population Tubulin-Different-Phenotype (%) [1]: 10% | Total Cell Count [1]: 106 | Population Apoptotic (%) [2]: 58% | Population Fragmented Nuclei (%) [2]: 21% | Population Healthy Nuclei (%) [2]: 60% | Population Hoechst High Intensity Objects (%) [2]: 5% | Population Membrane Permeable-Phenotype (%) [2]: 5% | Population Mitochondria Different-Phenotype (%) [2]: 2% | Population Mitotic Cells (%) [2]: 41% | Population Normal (%) [2]: 95% | Population Pyknosed Nuclei (%) [2]: 18% | Population Tubulin-Different-Phenotype (%) [2]: 26% | Total Cell Count [2]: 140 | Population Apoptotic (%) [3]: 40% | Population Fragmented Nuclei (%) [3]: 20% | Population Healthy Nuclei (%) [3]: 62% | Population Hoechst High Intensity Objects (%) [3]: 1% | Population Membrane Permeable-Phenotype (%) [3]: 1% | Population Mitochondria Different-Phenotype (%) [3]: 6% | Population Mitotic Cells (%) [3]: 60% | Population Normal (%) [3]: 98% | Population Pyknosed Nuclei (%) [3]: 17% | Population Tubulin-Different-Phenotype (%) [3]: 31% | Total Cell Count [3]: 119 | Population Apoptotic (%) [4]: 29% | Population Fragmented Nuclei (%) [4]: 17% | Population Healthy Nuclei (%) [4]: 45% | Population Hoechst High Intensity Objects (%) [4]: 6% | Population Membrane Permeable-Phenotype (%) [4]: 2% | Population Mitochondria Different-Phenotype (%) [4]: 10% | Population Mitotic Cells (%) [4]: 70% | Population Normal (%) [4]: 93% | Population Pyknosed Nuclei (%) [4]: 36% | Population Tubulin-Different-Phenotype (%) [4]: 57% | Total Cell Count [4]: 90 | Population Apoptotic (%) [5]: 20% | Population Fragmented Nuclei (%) [5]: 16% | Population Healthy Nuclei (%) [5]: 78% | Population Hoechst High Intensity Objects (%) [5]: 0% | Population Membrane Permeable-Phenotype (%) [5]: 0% | Population Mitochondria Different-Phenotype (%) [5]: 1% | Population Mitotic Cells (%) [5]: 80% | Population Normal (%) [5]: 100% | Population Pyknosed Nuclei (%) [5]: 4% | Population Tubulin-Different-Phenotype (%) [5]: 10% | Total Cell Count [5]: 102 | Population Apoptotic (%) [6]: 52% | Population Fragmented Nuclei (%) [6]: 30% | Population Healthy Nuclei (%) [6]: 57% | Population Hoechst High Intensity Objects (%) [6]: 2% | Population Membrane Permeable-Phenotype (%) [6]: 1% | Population Mitochondria Different-Phenotype (%) [6]: 7% | Population Mitotic Cells (%) [6]: 47% | Population Normal (%) [6]: 97% | Population Pyknosed Nuclei (%) [6]: 12% | Population Tubulin-Different-Phenotype (%) [6]: 28% | Total Cell Count [6]: 161 | Population Apoptotic (%) [7]: 50% | Population Fragmented Nuclei (%) [7]: 20% | Population Healthy Nuclei (%) [7]: 68% | Population Hoechst High Intensity Objects (%) [7]: 1% | Population Membrane Permeable-Phenotype (%) [7]: 0% | Population Mitochondria Different-Phenotype (%) [7]: 7% | Population Mitotic Cells (%) [7]: 50% | Population Normal (%) [7]: 98% | Population Pyknosed Nuclei (%) [7]: 11% | Population Tubulin-Different-Phenotype (%) [7]: 29% | Total Cell Count [7]: 122 | Population Apoptotic (%) [8]: 32% | Population Fragmented Nuclei (%) [8]: 26% | Population Healthy Nuclei (%) [8]: 41% | Population Mitochondria Different-Phenotype (%) [8]: 10% | Population Mitotic Cells (%) [8]: 67% | Population Pyknosed Nuclei (%) [8]: 31% | Population Tubulin-Different-Phenotype (%) [8]: 65% | Total Cell Count [8]: 98 | Population Apoptotic (%) [9]: 44% | Population Fragmented Nuclei (%) [9]: 18% | Population Healthy Nuclei (%) [9]: 73% | Population Hoechst High Intensity Objects (%) [9]: 1% | Population Membrane Permeable-Phenotype (%) [9]: 1% | Population Mitochondria Different-Phenotype (%) [9]: 1% | Population Mitotic Cells (%) [9]: 55% | Population Normal (%) [9]: 98% | Population Pyknosed Nuclei (%) [9]: 8% | Population Tubulin-Different-Phenotype (%) [9]: 16% | Total Cell Count [9]: 112 | Population Apoptotic (%) [10]: 60% | Population Fragmented Nuclei (%) [10]: 35% | Population Healthy Nuclei (%) [10]: 55% | Population Hoechst High Intensity Objects (%) [10]: 2% | Population Membrane Permeable-Phenotype (%) [10]: 5% | Population Mitochondria Different-Phenotype (%) [10]: 3% | Population Mitotic Cells (%) [10]: 40% | Population Normal (%) [10]: 97% | Population Tubulin-Different-Phenotype (%) [10]: 25% | Total Cell Count [10]: 171 | Population Apoptotic (%) [11]: 23% | Population Fragmented Nuclei (%) [11]: 30% | Population Healthy Nuclei (%) [11]: 55% | Population Hoechst High Intensity Objects (%) [11]: 4% | Population Membrane Permeable-Phenotype (%) [11]: 2% | Population Mitochondria Different-Phenotype (%) [11]: 4% | Population Mitotic Cells (%) [11]: 76% | Population Normal (%) [11]: 95% | Population Pyknosed Nuclei (%) [11]: 13% | Population Tubulin-Different-Phenotype (%) [11]: 35% | Total Cell Count [11]: 133 | Population Apoptotic (%) [12]: 39% | Population Fragmented Nuclei (%) [12]: 40% | Population Healthy Nuclei (%) [12]: 37% | Population Hoechst High Intensity Objects (%) [12]: 2% | Population Membrane Permeable-Phenotype (%) [12]: 0% | Population Mitochondria Different-Phenotype (%) [12]: 10% | Population Mitotic Cells (%) [12]: 60% | Population Normal (%) [12]: 97% | Population Pyknosed Nuclei (%) [12]: 22% | Population Tubulin-Different-Phenotype (%) [12]: 69% | Total Cell Count [12]: 107
